Assay outcomes (PubChem BioAssay)
ABHD4 inh: ABHD4 (mouse) inhibition, primary FP screen; Q8VD66; purified mABHD4, FP-Rh probe fluorescence polarization; inhibition, % at 8.92 µM; 370,000 compounds, 0.54% hits;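 active = inhibition exceeding the mean over every tested compound plus 3 SD, cut at about 30% in these data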;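 also: 0% = plate median of compound wells and 100% = S159A mutant with DMSO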
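assay system = mABHD4 protein | compound dosing = single nominal dose of 8.92 µM, 0.89% DMSO final | read-out basis = percent inhibition of probe binding, normalized to plate controls | schedule = Enzyme–compound pre-incubation 45 min, then probe 60 min, both 25 °C | detection = fluorescence polarization, excitation 525 nm, emission 598 nm, BODIPY TMR filters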
TCR CD3 inh: blocks the human TCR-CD3 interaction. inhibition, % at 9.4 µM. TAMRA-labeled TCR probe fluorescence, biochemical. 360,000 compounds, 0.37% hits. AID 651800; in the data active = inhibition above about 19%;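 also: recombinant mutant TCR 2C K166C tagged with TAMRA read by polarization; 0% = receptor in buffer alone and 100% = receptor with positive control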
HTRA1 inh: blocks human HTRA1 serine peptidase; recombinant HTRA1, FP-rhodamine activity-based probe, fluorescence polarization; Q92743; 340,000 compounds, 0.5% hits; inhibition, % at 5.96 µM; in the data active = inhibition above about 36%;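 also: 0% = enzyme with DMSO and 100% = wells lacking enzyme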
SIAE inh: blocks human sialic acid acetylesterase; Q9HAT2; SIAE FP-Rh probe binding, fluorescence polarization; inhibition, % at 9.66 µM; 370,000 compounds, 0.69% hits; AID 1053197;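 active = inhibition above a cutoff: mean of compounds within the control limits plus 3 SD of those, cut at about 17% in these data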;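 also: 0% = plate median of compound wells and 100% = probe without SIAE protein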
Target sequence (Q9HAT2 whole entry, looked up): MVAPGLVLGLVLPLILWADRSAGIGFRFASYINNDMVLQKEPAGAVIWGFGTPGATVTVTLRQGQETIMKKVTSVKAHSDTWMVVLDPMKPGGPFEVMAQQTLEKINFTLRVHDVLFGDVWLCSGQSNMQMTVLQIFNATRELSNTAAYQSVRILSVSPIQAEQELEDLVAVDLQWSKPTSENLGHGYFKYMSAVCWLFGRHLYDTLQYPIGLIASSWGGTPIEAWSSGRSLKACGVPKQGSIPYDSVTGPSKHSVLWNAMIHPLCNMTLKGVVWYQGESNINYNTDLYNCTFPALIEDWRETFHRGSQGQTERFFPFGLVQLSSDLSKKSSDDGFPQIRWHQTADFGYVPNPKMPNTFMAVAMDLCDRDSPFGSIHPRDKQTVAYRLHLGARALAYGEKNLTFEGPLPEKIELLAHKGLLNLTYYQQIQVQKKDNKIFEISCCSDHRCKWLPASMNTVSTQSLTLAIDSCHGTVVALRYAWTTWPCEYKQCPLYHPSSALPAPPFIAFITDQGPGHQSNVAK
DAGLB inhibitor: blocks human DAGLB lipase activity; HEK293T DAGLB membrane lysate, EnzChek fluorogenic substrate; inhibition, % at 5.17 µM; 340,000 compounds, 0.059% hits; Q8NCG7; in the data active = inhibition above about 34%;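 also: 0% = enzyme with vehicle and 100% = wells lacking enzyme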
SIAE inh conf: confirmation of human SIAE inhibitors; shares compounds with SIAE inh; SIAE FP-Rh activity-based probe, fluorescence polarization; inhibition, % at 9.66 µM; 2,300 compounds, 13% hits;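 active = mean inhibition of the replicates above the hit cutoff set in the primary screen, cut at about 17% in these data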;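 also: 0% = SIAE with DMSO and probe and 100% = probe without SIAE; inhibitors lower polarization as more probe stays unbound to SIAE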
The depositor's hits bear a star; . = no result given. A selection: hits, their analogues and other compounds. The true share with any hit is near 1.6%.

SMILES	ABHD4 inh	TCR CD3 inh	HTRA1 inh	SIAE inh	DAGLB inhibitor	SIAE inh conf
COc1cc(/C=C/C(=O)c2ccc(NS(=O)(=O)c3ccc(C)cc3)cc2)cc(OC)c1O	-8.4	-11.4	5.6	77.9*	3.3	-33.4
COc1ccc(NC(=O)N(C)C[C@H]2Oc3c(NC(=O)c4ccncc4)cccc3C(=O)N([C@H](C)CO)C[C@@H]2C)cc1	-0.1	2.4	3.4	22.9*	-2.4	2.4
O=C(CNS(=O)(=O)c1ccc(Br)s1)N1CCN(c2ccccn2)CC1	5.1	.	.	-1.6	.	.
O=Cc1cc(N=Nc2ccc(S(=O)(=O)O)cc2)ccc1O	17.5	4.9	7.3	-34.8	9.2	.
CCOc1cccc(/C=N/N2CCN(c3ccc(Cl)cc3)CC2)c1O	2.2	0.2	-25.0	21.2*	-7.5	0.6
CN1CCN(S(=O)(=O)c2ccc(NC(=O)Nc3cccc(Cl)c3)cc2)CC1	-21.5	1.3	-25.5	-21.0	8.0	.
CCC(=O)N1CCC(C)(C(=O)Nc2ccc(OC)c(OC)c2)C1 (stereo not drawn)	7.4	-2.7	.	18.2*	.	4.1
COCc1cn(-c2ccc3c(c2)[C@@]2(CC(=O)N(C)C2c2ccccc2)C(=O)N3CC(C)C)nn1 (stereo partly drawn)	2.6	.	.	-57.9	.	.
O=C(Nc1ccccc1)Nc1csc2ccccc12	8.6	2.8	.	17.7*	.	-1.4
CNC(=S)N(Cc1cccs1)Cc1cc2cc(OC)ccc2[nH]c1=O	13.4	7.5	-0.3	42.4*	3.1	72.6*
C=CCN1C[C@H](COC(=O)c2cccc(C)c2)Oc2cccc(F)c2S1(=O)=O	-3.9	-4.0	.	1.9	.	.
O=C(CC[C@H]1O[C@@H](n2cnc3c(NC(=O)c4ccccc4)ncnc32)[C@H](O)[C@@H]1O)NCC1CCN(Cc2ccccc2)CC1	7.9	1.5	.	34.1*	.	26.9*
CCN=C1NC(c2cccc(Cl)c2)C(C(=O)OC)=C(C)N1Cc1ccc(C(F)(F)F)cc1 (stereo not drawn)	11.9	-2.6	.	2.6	.	.
O=C(COc1ccc2ccc(=O)oc2c1)NC1CCCC1	3.0	-11.4	2.3	-3.5	2.7	.
Nc1ccc(NC(=O)c2ccc(C(=O)Nc3ccc(N)cc3)cc2)cc1	-15.1	-5.2	-5.8	-4.5	0.7	.
COC(=O)[C@]12C[C@H](CC(=O)N3CCSCC3)C(=O)N(Cc3ccco3)C1=C[C@H](C(C)C)O[C@@H]2C1CC1	-0.6	.	.	2.5	.	.
COc1cc(OC)cc(C(=O)Oc2ccc(/C=N/Nc3nc4ccccc4s3)cc2OC)c1	7.0	-0.4	-12.2	19.1*	-1.3	17.2*
CCn1c(=O)n(CC(=O)N2CCC(C)CC2)c(=O)c2ccccc21	1.3	.	.	-0.9	.	.
CCCC(C)NC(=O)CSc1nc(-c2ccccc2)cn1N (stereo not drawn)	-10.5	0.2	4.1	17.3*	0.0	0.2
CCCCCCCCN1C(=O)[C@@H](CC(=O)N2CCCCC2)C[C@@]2(C(=O)OC)C1=C[C@H](C1CCCC1)O[C@@H]2C	-1.6	6.1	.	9.7	.	.
Cc1cc2ccccn2c1C(=O)c1ccc(S(=O)(=O)N(C)C)cc1	-3.7	-4.1	-6.1	18.9*	-0.9	0.8
Cc1ccccc1CN1CCCCC(NC(=O)C(C)(C)C)C1=O (stereo not drawn)	2.6	.	.	0.9	.	.
CCCCN1CC(COCc2ccccc2)Oc2cccc(Oc3ccc(F)cc3OC)c2S1(=O)=O (stereo not drawn)	3.7	-0.5	.	-4.8	.	.
CCOc1ccc(-n2cc(C(=O)Nc3cccc(OC)c3)c3cc(OC)c(OC)cc3c2=O)cc1	-24.5	2.0	-44.9	-9.8	-1.3	.
COc1ccc(OCC(=O)Nc2cc(S(=O)(=O)N3CCCC3)ccc2OCC(F)(F)F)cc1	2.1	-11.6	-3.5	39.9*	-1.6	-1.4
SMILES	ABHD4 inh	TCR CD3 inh	HTRA1 inh	SIAE inh	DAGLB inhibitor	SIAE inh conf
CC(C)C[C@@H](CN1CCC[C@H]1CN1C(=O)C(=O)NC[C@@H]1Cc1ccc(O)cc1)N1C[C@H](Cc2ccccc2)N(CCc2ccccc2)C(=O)C1=O	9.3	2.5	.	2.5	.	.
CCCCN1CCN=C1N(C)C	0.3	6.5	3.5	17.2*	-4.2	2.9
CCc1nnc(NC(=O)CSc2nc3c([nH]c4ccccc43)c(=O)n2CCOC)s1	11.1	-6.5	1.8	17.6*	2.1	-1.3
C[C@H]1C2CC(OC(=O)Nc3ccccc3C(F)(F)F)C(C2)[C@H]2CCCCN21 (stereo partly drawn)	3.0	.	.	2.9	.	.
CC(C)c1ccc(NC(=O)/C(C#N)=C/c2ccncc2)cc1	3.0	-3.9	-5.4	18.1*	1.7	1.4
c1ccc(OCCOCCOc2ccccc2)cc1	-0.1	-8.2	-7.8	2.6	-12.1	.
O=C(N[C@@H](Cc1cccnc1)C(=O)N1CCC[C@H]1C(=O)NCCc1ccccc1Cl)c1ccccc1	6.5	5.8	.	-2.9	.	.
CN[C@H]1C[C@H]2c3[nH]c4cccc(-c5ccc6c(c5)OCO6)c4c3CCN2C[C@H]1[C@H](C)O	10.0	.	.	15.1	.	.
C/C(=C/c1nc(N)n(Cc2ccccc2)c1Cc1ccccc1)Cn1[nH]c(=O)n(-c2ccccc2)c1=O	-3.5	.	.	7.6	.	.
Cc1ccc(NC(=S)c2ccc(N(C)C)cc2)cc1	4.3	8.2	4.7	17.2*	-0.9	-0.4
CC(C)C1OC2(C)OC(=N)C1(C#N)C(C#N)(C#N)C2c1ccccc1 (stereo not drawn)	34.7*	18.0	6.6	22.4*	-0.3	9.9
CCOC(=O)CC[C@H]1CC[C@]2(CCCN(C(=O)c3cccnc3)C2)O1	0.8	.	.	30.0*	.	-2.1
CCOC(=O)C=Nc1c(N)n(C)c(=O)n(C)c1=O	0.4	-3.5	-8.6	-0.1	-4.4	.
COC(=O)[C@]12C[C@H](CC(=O)NCc3ccc(C)o3)C(=O)N(CCc3ccc(OC)c(OC)c3)C1=C[C@H](C(C)C)O[C@@H]2C1CC1	2.1	.	.	-1.1	.	.
O=C(Cc1ccc(F)cc1)N1CCN(c2ccc([N+](=O)[O-])cc2)CC1	-1.9	3.8	6.0	20.4*	3.0	5.2
c1cc2c3c(cccc3c1)NC1(CCCCC1)N2	-0.8	3.2	31.5	30.4*	12.1	8.5
COc1ccc(/C=C/S(=O)(=O)NCc2ccc(F)cc2)c(CNC(=O)OC(C)(C)C)c1	-5.7	.	.	1.2	.	.
Cc1cc(C)n(-c2ncc3c(n2)N(CCO)CCOC3=O)n1	-1.3	-4.7	1.9	-0.9	-2.9	.
COc1ccc(NC(=O)c2ccc(-c3ccc([N+](=O)[O-])cc3)o2)cc1OC	3.4	0.1	0.2	19.0*	4.2	6.3
COc1ccc(N=C2SC(C(=O)O)CC(=O)N2Cc2ccc(OC)c(OC)c2)cc1 (stereo not drawn)	3.6	2.1	0.1	80.1*	0.8	-0.6
CCOc1ccc(CCNC(=O)c2cc3sccc3n2Cc2cccc(C)c2)cc1OCC	-6.5	.	.	-2.6	.	.
COc1ccc(CNS(=O)(=O)/C=C/c2ccccc2CNC(=O)OC(C)(C)C)cc1	-3.0	.	.	6.0	.	.
COc1ccc2c(c1)[C@@]1(OCCC=C[C@H]1C)C(=O)N2Cc1ccccc1C(F)(F)F	-2.3	-5.7	.	-0.2	.	.
O=C(c1ccccc1)c1ccncc1	-5.4	-1.2	12.0	28.0*	0.7	3.8
